The source of these data is ChEMBL document CHEMBL1126587, “Novel 6-alkoxypurine 2',3'-dideoxynucleosides as inhibitors of the cytopathic effect of the human immunodeficiency virus” (J Med Chem, 1993).

The structures appear in SMILES notation. Values joined by “and” are separate entries in the source; they are usually repeats but may differ in a detail not shown here. Equal entries are not always repeated.

The subject of assay [1] is L cells. Kind of assay: (§1) Percentage of control cell growth was calculated at 100 uM nucleosides after 4 days. Type of assay: functional, Mus musculus, L929. Summed up: (§2)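 Human sternal marrow D-98 cells or mouse connective tissue L cells exposed to 100 μM nucleoside for 4 days. Growth expressed as % of untreated control, which underwent at least three doublings.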
The test system of assay [2] is MT4. Kind of assay: Anti-Human immunodeficiency virus activity against MT-4 cells. The format is functional, cell-based. Summed up: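 MT4 cells infected with HTLV-IIIB at 100-fold TCID50 (100-fold the virus stock concentration giving 50% growth inhibition), compound present for 5 days. IC50 from cell growth protection. Each compound run in triplicate at least five times.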

Assay [3] can be described thus: as §1. Type of assay: functional, Homo sapiens. In outline: as §2
For assay [4], the system named is MT4. Nature of the assay: Percentage of MT-4 cell growth was calculated at 100 uM nucleosides after 5 days. The format is functional, Homo sapiens. In outline:
(§3)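 MT4 cells exposed to 100 μM nucleoside for 5 days, growth given as % of untreated control, which underwent at least three doublings.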

The test system of assay [5] is L cells. Kind of assay: Percentage of L cell growth at 100 uM nucleosides after 4 days. Type of assay: functional, Mus musculus, L929. Summed up:
as §2

For assay [6], the system named is MT4. Nature of the assay: Effect of Phosphate buffered saline on the Anti-HIV activity in MT-4 cells. Type of assay: functional, cell-based. Particulars: Homo sapiens. In outline:
(§4)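 Anti-HIV-1 assay in MT4 cells infected with 100-fold TCID50 HTLV-IIIB over 5 days, run with EHNA or coformycin at 0.1 or 1.0 μM to block deaminase; control wells received PBS in their place. IC50 determined; triplicates, at least five runs.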

Assay [7] in a line: Percentage of D98 cell growth at 100 uM nucleosides after 4 days. Type of assay: functional, Homo sapiens. Summed up: as §2
Assay [8] relates to MT4. Nature of the assay: Effect of Erythro-9-(2-Hydroxy-3-nonyl) adenine (EHNA) on the Anti-HIV activity in MT-4 cells. The format is functional, cell-based, Homo sapiens. Summed up:
as §4

Assay [9] has as its system MT4. Kind of assay: Effect of Coformycin on the Anti-HIV activity in MT-4 cells. Type of assay: functional, cell-based. Particulars: Homo sapiens. Summed up:
as §4

Assay [10] has as its system MT4. Nature of the assay: Percentage of control cell growth was calculated at 100 uM nucleosides after 5 days. Type of assay: functional, Homo sapiens. In outline:
as §3

The subject of assay [11] is MT4. Nature of the assay: Effect of Coformycin on the Anti-HIV activity in MT-4 cells at 0.10 uM. Type of assay: functional, cell-based. Particulars: Homo sapiens. In outline: as §4
Assay [12] deals with MT4. Kind of assay: Effect of Coformycin on the Anti-HIV activity in MT-4 cells at 1.0 uM. The format is functional, cell-based. Particulars: Homo sapiens. In outline: as §4
The subject of assay [13] is MT4. Nature of the assay: Effect of Erythro-9-(2-Hydroxy-3-nonyl) adenine (EHNA) on the Anti-HIV activity in MT-4 cells at 1.0 uM. Type of assay: functional, cell-based. Particulars: Homo sapiens. Summed up: as §4
Assay [14] has as its system MT4. Nature of the assay: Effect of Erythro-9-(2-Hydroxy-3-nonyl) adenine (EHNA) on the Anti-HIV activity in MT-4 cells at 0.10 uM. The format is functional, cell-based. Particulars: Homo sapiens. In outline:
as §4

As for `CCCCCCCCCOc1ncnc2c1ncn2C1CCC(CO)O1` (stereo not given), the values for the Control (with L cells [1]; in assay [3]) were 23% and 27%, respectively. Moreover, the IC50 with MT4 [2] is greater than 5 µM.

Turning to `CCCCCCOc1ncnc2c1ncn2C1CCC(CO)O1` (stereo not given), the values for the Control (in the assay with MT4 [4]; in the assay on L cells [5]; in [7]) were 100%, 42% and 54%, respectively. In addition, the half-maximal inhibitory concentration (IC50) is 24 µM in the assay with MT4 [6]; 18 µM with MT4 [2]; 25 µM and 60 µM in the assay on MT4 [8]; greater than 200 µM in the assay on MT4 [9].

Consider `COc1ncnc2c1ncn2C1CCC(CO)O1` (stereo not given), for which the Control is on record as 100% with MT4 [4], 96% in the assay with L cells [5] and 97% in [7]. Besides, in the assay on MT4 [2], the concentration for half-maximal inhibition (IC50) was greater than 100 µM.

On to `CC[C@H](C)Oc1ncnc2c1ncn2[C@H]1CC[C@@H](CO)O1`, for which the Control with MT4 [4] was 100%; with L cells [5] it was 85%; in assay [7], 81%. Moreover, the half-maximal inhibitory concentration (IC50) in the assay with MT4 [2] came to 80 µM.

In the case of `C/C=C/COc1ncnc2c1ncn2C1CCC(CO)O1` (stereo not given), the figures for the Control (in the assay on MT4 [4]; in the assay with L cells [5]; in assay [7]) were 100%, 58% and 35%, respectively. The 50% inhibitory concentration (IC50) was 70 µM in the assay on MT4 [6]; 59 µM in the assay on MT4 [2]; 50 µM in the assay on MT4 [8] (Homo sapiens, MT4); 80 µM with MT4 [8] (mt4); greater than 200 µM with MT4 [9].

As for `CCCCCOc1ncnc2c1ncn2C1CCC(CO)O1` (stereo not given), the Control is 100% with MT4 [4], 48% with L cells [5] and 60% in assay [7]. The same compound came in with a concentration for half-maximal inhibition (IC50) with MT4 [2] of 50 µM.

For `CCCCCCCCOc1ncnc2c1ncn2C1CCC(CO)O1` (stereo not given), the values for the Control (in the assay on L cells [1]; in [3]) were 28% and 29%, respectively. The compound also returned an IC50 with MT4 [2] greater than 32 µM.

`CCCCOc1ncnc2c1ncn2C1CCC(CO)O1` (stereo not given): the values for the Control (with MT4 [4]; in the assay with L cells [5]; in assay [7]) were 100%, 68% and 85%, respectively. Moreover, the IC50 was 38 µM in the assay on MT4 [6]; 70 µM in the assay on MT4 [2]; 26 µM and 70 µM with MT4 [8] (mt4); greater than 200 µM with MT4 [9].

Regarding `CCC(C)Oc1ncnc2c1ncn2[C@H]1CC[C@@H](CO)O1` (stereo not given in full), the Control in the assay on MT4 [4] is given as 100%; in the assay with L cells [5] it was 77%; in assay [7] it was 77%. This compound also gave an IC50 in the assay with MT4 [2] greater than 100 µM.

With `CC[C@@H](C)Oc1ncnc2c1ncn2[C@H]1CC[C@@H](CO)O1`, the Control was 100% with MT4 [4], 81% with L cells [5] and 81% in assay [7]. Besides, in the assay on MT4 [2], the IC50 was greater than 100 µM.

Turning to `CCCCCCCCCCOc1ncnc2c1ncn2C1CCC(CO)O1` (stereo not given), the Control in the assay on L cells [1] was 6%; in the assay with MT4 [10] it was 20%; in assay [3] it was less than 1%. Besides, the IC50 in the assay with MT4 [2] is greater than 5 µM.

For the compound `CCC(CC)Oc1ncnc2c1ncn2C1CCC(CO)O1` (stereo not given), the Control in the assay with MT4 [4] was 100%; with L cells [5], 68%; in [7], 60%. In the assay on MT4 [2], this compound registered a concentration for half-maximal inhibition (IC50) greater than 100 µM.

Consider `O=c1[nH]cnc2c1ncn2[C@H]1CC[C@@H](CO)O1` [DIDANOSINE], for which the 50% inhibitory concentration (IC50) in the assay on MT4 [11] is 28 µM; in the assay on MT4 [12], 39 µM; in the assay on MT4 [6] it was 30 µM; with MT4 [2], 23 µM; with MT4 [13], 31 µM; in the assay with MT4 [14], 30 µM. In addition, the figures for the Control (with MT4 [4]; in the assay with L cells [5]; in [7]) were 100%, 100% and 97%, respectively.

Regarding `CCCOc1ncnc2c1ncn2C1CCC(CO)O1` (stereo not given), the results for the Control (in the assay with MT4 [4]; in the assay with L cells [5]; in [7]) were 100%, 87% and 87%, respectively. Further, in the assay on MT4 [2], the IC50 was greater than 100 µM.

In the case of `CCCC(C)Oc1ncnc2c1ncn2C1CCC(CO)O1` (stereo not given), the Control is given as 100% with MT4 [4], 67% in the assay with L cells [5] and 81% in assay [7]. The same compound yielded an IC50 in the assay with MT4 [2] of 80 µM.

For `C=CCOc1ncnc2c1ncn2C1CCC(CO)O1` (stereo not given), the values for the Control (in the assay on MT4 [4]; with L cells [5]; in assay [7]) were 100%, 70% and 68%, respectively. The compound also showed an IC50 with MT4 [2] of 97 µM.

For the compound `CC(C)COc1ncnc2c1ncn2C1CCC(CO)O1` (stereo not given), the figures for the Control (in the assay with MT4 [4]; in the assay on L cells [5]; in assay [7]) were 100%, 98% and 98%, respectively. In addition, half-maximal inhibition in the assay on MT4 [2] (IC50) required 52 µM.

As to `CC(C)Oc1ncnc2c1ncn2C1CCC(CO)O1` (stereo not given), the Control in the assay on MT4 [4] is on record as 100%; in the assay on L cells [5], 72%; in assay [7], 74%. The compound also yielded an IC50 with MT4 [2] of 100 µM.

With `CCOc1ncnc2c1ncn2C1CCC(CO)O1` (stereo not given), the Control is 100% with MT4 [4], 90% in the assay on L cells [5] and 82% in assay [7]. In the assay on MT4 [2], this compound registered an IC50 greater than 100 µM.

As for `CCCCCCCOc1ncnc2c1ncn2C1CCC(CO)O1` (stereo not given), the results for the Control (in the assay with L cells [1]; in [3]) were 34% and 47%, respectively. In the assay with MT4 [2], this compound had an IC50 of 25 µM.

As to `OCC1CCC(n2cnc3c(OCCF)ncnc32)O1` (stereo not given), the Control in the assay with MT4 [4] was 100%; in the assay on L cells [5] it was 100%; in assay [7] it was 76%. The half-maximal inhibitory concentration (IC50) in the assay on MT4 [2] is greater than 100 µM.

In the case of `OCC1CCC(n2cnc3c(OCC(F)(F)F)ncnc32)O1` (stereo not given), the Control with MT4 [4] is 100%; with L cells [5] it was 82%; in assay [7] it was 82%. The IC50 in the assay on MT4 [2] is greater than 100 µM.

As a reminder, the IC50 is the concentration that inhibits the measured activity by half.
